# According to paper PMC12400138 (Molecular and Clinical Oncology, 2025):
# pIC50: −log10 of the molar value. Where two headings read alike, the source gives them in different places.
# Columns and labels:
# HK1 [1] = test: FITC Annexin V/PI apoptosis assay; assay type: cell-based, human; conditions: 3 days post-treatment, 1 μM
# Procedure, shortened: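 HK1 cells were seeded at 1.0x10^5 cells/0.5 ml/well in 12-well plates. After ~2 h, test compound was added at 5 nM, 10 nM or 1 µM, alone or combined, for 3 days. Adherent and floating cells were stained with FITC-Annexin V and PI in binding buffer for 15 min in the dark. Samples were diluted, kept on ice and analysed by flow cytometry, acquiring 10,000 events per sample.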
# NP460hTert = test: MTS assay, NP460hTert; assay type: cell-based, human; conditions: read-out: IC50 value
# Procedure, shortened: (§1)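 Cell lines were seeded per well in 96-well plates: C666-1 at 30,000, HK1 at 10,000, NP69SV40T at 15,000 and NP460hTert at 15,000. After 2 h at 37°C in 5% CO2, test compound was added at 0.8-200 nM (rocaglates) or 0.15-20 µM (second compound). Vehicle was 0.1% DMSO final, or NaH2PO4. MTS was added after 1-3 days for 1-4 h, reading A490 minus A630. IC50 was fitted from % signal versus vehicle.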
# NP69SV40T = test: MTS assay, NP69SV40T; assay type: cell-based, human; conditions: read-out: IC50 value
# Procedure, shortened: as §1
# HK1 [2] = test: Flow cytometric analysis of cell cycle progression; assay type: cell-based, human
# Procedure, shortened: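 HK1 cells were seeded at 1.0x10^5 cells/0.5 ml/well in 12-well plates. After 2 h, test compound was added at 5 nM, 10 nM or 1 µM, alone or combined. Exposure lasted 2-3 days. Adherent and floating cells were pelleted and stained in hypotonic buffer (propidium iodide, RNase A, sodium citrate, Triton X) on ice, in the dark, for 10 min. ≥10,000 events were acquired by flow cytometry, and DNA-content histograms were modelled for cycle phases.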
# [3] = advanced hematologic malignancy patients; phase I dose-escalation; cited from earlier work
# normal bone marrow cells = conditions: 1 µΜ, two days; cited from earlier work
# [4] = system: NPC cell lines or nasopharyngeal epithelial cells; test: MTS assay, summary over cell lines; assay type: cell-based; conditions: Homo sapiens, read-out: IC50 values
# Procedure, shortened: as §1
# HK1 [5] = test: MTS assay, HK1; assay type: cell-based, human; conditions: read-out: IC50 value
# Procedure, shortened: as §1
# C666-1 = test: MTS assay, C666-1; assay type: cell-based, human
# Procedure, shortened: as §1
# [6] = toxicity studies mostly in murine models; cited from earlier work
# [7] = silvestrol 5 nM, episilvestrol 10 nM or combination with 1 µM CX-5461
smiles,measurement,setting,value
"Cc1cnc(CNC(=O)c2c(=O)c3ccc(N4CCCN(C)CC4)nc3n3c2sc2ccccc23)cn1 [CX-5461, reference compound]",% apoptosis (percentage of total apoptosis),HK1 [1],< 20%
same,pIC50,"NP460hTert; Homo sapiens, 24 h",6.30
same,pIC50,"NP460hTert; Homo sapiens, 48 h",6.40
same,pIC50,"NP69SV40T; Homo sapiens, 24 h",5.22
same,pIC50,"NP69SV40T; Homo sapiens, 48 h",6.00
same,cell cycle arrest,HK1 [2]; 1 µM,arrested cells at S-phase and G2/M
same,tolerability,[3],well tolerated
same,cell death,normal bone marrow cells,minimal cell death
same,pIC50,[4],5.22 to 6.40
same,pIC50,"HK1 [5]; Homo sapiens, HK-1, 24 h",5.70
same,pIC50,"HK1 [5]; Homo sapiens, HK-1, 48 h",6.00
"COC(=O)[C@H]1[C@@H](O)[C@@]2(O)c3c(OC)cc(O[C@@H]4O[C@@H]([C@@H](O)CO)CO[C@H]4OC)cc3O[C@@]2(c2ccc(OC)cc2)[C@@H]1c1ccccc1 [Episilvestrol, episilvestrol]",pIC50,"NP460hTert; NP460hTert, 1 day post-treatment",7.85
same,pIC50,"NP460hTert; NP460hTert, 2 days post-treatment",7.70
same,pIC50,"NP460hTert; NP460hTert, 3 days post-treatment",8.00
same,pIC50,"NP69SV40T; NP69SV40T, 1 day post-treatment",7.17
same,pIC50,"NP69SV40T; NP69SV40T, 2 days post-treatment",7.72
same,pIC50,"NP69SV40T; NP69SV40T, 3 days post-treatment",8.00
same,cell cycle arrest,HK1 [2]; [7],arrested cells at G0/G1
same,pIC50,"C666-1; read-out: IC50 value, 1 day post-treatment",7.25
same,pIC50,"C666-1; read-out: IC50 value, 2 days post-treatment",7.74
same,pIC50,"C666-1; read-out: IC50 value, 3 days post-treatment",8.00
same,pIC50,"HK1 [5]; HK1, 1 day post-treatment",7.22
same,pIC50,"HK1 [5]; HK1, 2 days post-treatment",7.89
same,pIC50,"HK1 [5]; HK1, 3 days post-treatment",8.00
"COC(=O)[C@H]1[C@@H](O)[C@@]2(O)c3c(OC)cc(O[C@@H]4O[C@@H]([C@H](O)CO)CO[C@H]4OC)cc3O[C@@]2(c2ccc(OC)cc2)[C@@H]1c1ccccc1 [Silvestrol, silvestrol]",pIC50,"NP460hTert; Homo sapiens, 24 h",8.05
same,pIC50,"NP460hTert; Homo sapiens, 48 h",8.05
same,pIC50,"NP69SV40T; Homo sapiens, 24 h",7.24
same,pIC50,"NP69SV40T; Homo sapiens, 48 h",8.10
same,tolerability,[6],well tolerated
same,cell cycle arrest,HK1 [2]; [7],arrested cells at G0/G1
same,pIC50,"HK1 [5]; Homo sapiens, HK-1, 24 h",6.88
same,pIC50,"HK1 [5]; Homo sapiens, HK-1, 48 h",8.15
